Calls of active or inactive are those of the source. The calls are words filed in the database; no cut-off is given here.
What was measured:
NCI-H1299 [1] = test: Induction of apoptosis in human H1299 cells assessed as viable cells at 0.5 uM after 48 hrs by AnnexinV-FITC/PI staining-based flow cytometric analysis (reference value: 97.1%); type: functional; conditions: NCI-H1299, 48 h, read-out: Activity
NCI-H1299 [2] = test: Inhibition of colony formation in human H1299 cells after 12 days by crystal violet staining based assay; type: functional, cell-based
Method in brief: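 Cells exposed to compound, then washed, trypsinized and reseeded at 300 cells per well in 6-well plates. Colonies grew 10-14 days (legend: 12 days), were fixed in methanol 30 min, stained overnight with 0.5% crystal violet and imaged.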

[3] = molecular target: Phosphatidylinositol 4-phosphate 3-kinase C2 domain-containing subunit alpha (Homo sapiens) (UniProt O00443); test: Inhibition of recombinant human PI3KC2alpha (299 to end residues) at 1 uM using phosphatidylinositol as substrate measured after 40 mins by HTRF assay relative to control
Homo sapiens = species on record: Homo sapiens; test: Inhibition of recombinant human MARK1 V16E/T20S double mutant (2 to end residues) at 1 uM using KKKVSRSGLYRSPSMPENLNRPR as substrate measured after 40 mins in presence of [gamma33P]ATP by scintillation counting method relative to control
[4] = molecular target: Hepatocyte growth factor receptor (Homo sapiens) (UniProt P08581); test: Inhibition of recombinant human MET A1209G/V1290L mutant (974 to end residues) at 1 uM using KKKGQEEEYVFIE as substrate measured after 40 mins in presence of [gamma33P]ATP by scintillation counting method relative to control
Sequence of Hepatocyte growth factor receptor (Homo sapiens) (P08581 whole entry, the tested form may be a part): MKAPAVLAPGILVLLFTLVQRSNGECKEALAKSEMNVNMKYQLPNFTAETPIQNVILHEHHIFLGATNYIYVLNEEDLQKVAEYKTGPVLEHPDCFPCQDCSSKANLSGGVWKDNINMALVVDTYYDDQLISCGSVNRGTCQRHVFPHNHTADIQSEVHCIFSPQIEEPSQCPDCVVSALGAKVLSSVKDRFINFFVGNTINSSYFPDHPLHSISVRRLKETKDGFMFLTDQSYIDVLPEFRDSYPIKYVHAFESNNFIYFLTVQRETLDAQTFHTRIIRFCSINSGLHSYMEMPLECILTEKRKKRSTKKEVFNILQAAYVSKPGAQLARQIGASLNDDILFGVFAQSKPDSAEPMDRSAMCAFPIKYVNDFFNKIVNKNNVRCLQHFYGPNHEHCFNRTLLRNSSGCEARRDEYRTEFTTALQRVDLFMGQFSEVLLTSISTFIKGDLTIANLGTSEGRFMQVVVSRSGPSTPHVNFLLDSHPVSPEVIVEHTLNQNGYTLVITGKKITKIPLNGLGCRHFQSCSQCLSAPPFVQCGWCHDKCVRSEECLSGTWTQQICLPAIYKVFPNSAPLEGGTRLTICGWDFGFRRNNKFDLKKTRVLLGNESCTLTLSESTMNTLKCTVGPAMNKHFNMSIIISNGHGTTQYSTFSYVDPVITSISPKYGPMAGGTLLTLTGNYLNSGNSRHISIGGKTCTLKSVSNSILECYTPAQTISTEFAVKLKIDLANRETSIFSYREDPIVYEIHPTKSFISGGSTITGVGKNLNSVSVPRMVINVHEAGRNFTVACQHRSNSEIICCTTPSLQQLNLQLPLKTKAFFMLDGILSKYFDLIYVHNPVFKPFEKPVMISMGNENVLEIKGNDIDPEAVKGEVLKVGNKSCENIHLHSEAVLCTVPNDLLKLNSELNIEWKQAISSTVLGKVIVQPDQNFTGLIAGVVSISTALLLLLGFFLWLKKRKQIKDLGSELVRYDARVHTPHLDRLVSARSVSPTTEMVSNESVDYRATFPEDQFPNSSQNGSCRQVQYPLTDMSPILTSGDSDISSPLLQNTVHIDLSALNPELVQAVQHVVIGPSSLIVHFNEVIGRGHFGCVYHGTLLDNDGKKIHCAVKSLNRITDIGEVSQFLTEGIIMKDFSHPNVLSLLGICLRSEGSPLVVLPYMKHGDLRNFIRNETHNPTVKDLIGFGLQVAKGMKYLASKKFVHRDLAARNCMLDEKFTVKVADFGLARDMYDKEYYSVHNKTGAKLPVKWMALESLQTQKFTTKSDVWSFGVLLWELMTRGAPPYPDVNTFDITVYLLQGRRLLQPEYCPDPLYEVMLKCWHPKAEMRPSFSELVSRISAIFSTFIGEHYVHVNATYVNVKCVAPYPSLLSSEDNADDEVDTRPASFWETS

[5] = molecular target: CDK4/Cyclin D3 (Homo sapiens) (UniProt P11802+P30281); test: Inhibition of recombinant full-length human CDK4/cyclinD3 at 1 uM using Rb fragment as substrate measured after 40 mins in presence of [gamma33P]ATP by scintillation counting method relative to control; type: protein-complex assay
Method in brief: (§1)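 Percent inhibition of kinase activity at a single compound concentration, measured by the outsourced Eurofins KinaseProfiler panel. Values are the mean of two independent experiments.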

[6] = molecular target: Calcium/calmodulin-dependent protein kinase type 1G (Homo sapiens) (UniProt Q96NX5); test: Inhibition of full-length recombinant human CaMK1 gamma at 1 uM using KKLRRTLSFAEPG as substrate measured after 40 mins in presence of [gamma33P]ATP by scintillation counting method relative to control; method in brief: as §1
[7] = molecular target: Myosin light chain kinase 2, skeletal/cardiac muscle (Homo sapiens) (UniProt Q9H1R3); test: Inhibition of recombinant full length human MYLK2 at 1 uM using KKLNRTLSFAEPG as substrate measured after 40 mins in presence of [gamma33P]ATP by scintillation counting method relative to control
Method in brief: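 Single-point inhibition at 1 µM was measured in the Eurofins KinaseProfiler panel. Values are the mean of two independent experiments.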

[8] = molecular target: Leucine-rich repeat serine/threonine-protein kinase 2 (Homo sapiens) (UniProt Q5S007); test: Inhibition of recombinant human LRRK2 (970 to end residues) at 1 uM using RLGRDKYKTLRQIRQ as substrate measured after 40 mins in presence of [gamma33P]ATP by scintillation counting method relative to control
[9] = molecular target: Tyrosine-protein kinase JAK1 (Homo sapiens) (UniProt P23458); test: Inhibition of recombinant human JAK1 (866 to end residues) at 1 uM using GEEPLYWSFPAKKK as substrate measured after 40 mins in presence of [gamma33P]ATP by scintillation counting method relative to control
Sequence of Tyrosine-protein kinase JAK1 (Homo sapiens) (P23458 whole entry): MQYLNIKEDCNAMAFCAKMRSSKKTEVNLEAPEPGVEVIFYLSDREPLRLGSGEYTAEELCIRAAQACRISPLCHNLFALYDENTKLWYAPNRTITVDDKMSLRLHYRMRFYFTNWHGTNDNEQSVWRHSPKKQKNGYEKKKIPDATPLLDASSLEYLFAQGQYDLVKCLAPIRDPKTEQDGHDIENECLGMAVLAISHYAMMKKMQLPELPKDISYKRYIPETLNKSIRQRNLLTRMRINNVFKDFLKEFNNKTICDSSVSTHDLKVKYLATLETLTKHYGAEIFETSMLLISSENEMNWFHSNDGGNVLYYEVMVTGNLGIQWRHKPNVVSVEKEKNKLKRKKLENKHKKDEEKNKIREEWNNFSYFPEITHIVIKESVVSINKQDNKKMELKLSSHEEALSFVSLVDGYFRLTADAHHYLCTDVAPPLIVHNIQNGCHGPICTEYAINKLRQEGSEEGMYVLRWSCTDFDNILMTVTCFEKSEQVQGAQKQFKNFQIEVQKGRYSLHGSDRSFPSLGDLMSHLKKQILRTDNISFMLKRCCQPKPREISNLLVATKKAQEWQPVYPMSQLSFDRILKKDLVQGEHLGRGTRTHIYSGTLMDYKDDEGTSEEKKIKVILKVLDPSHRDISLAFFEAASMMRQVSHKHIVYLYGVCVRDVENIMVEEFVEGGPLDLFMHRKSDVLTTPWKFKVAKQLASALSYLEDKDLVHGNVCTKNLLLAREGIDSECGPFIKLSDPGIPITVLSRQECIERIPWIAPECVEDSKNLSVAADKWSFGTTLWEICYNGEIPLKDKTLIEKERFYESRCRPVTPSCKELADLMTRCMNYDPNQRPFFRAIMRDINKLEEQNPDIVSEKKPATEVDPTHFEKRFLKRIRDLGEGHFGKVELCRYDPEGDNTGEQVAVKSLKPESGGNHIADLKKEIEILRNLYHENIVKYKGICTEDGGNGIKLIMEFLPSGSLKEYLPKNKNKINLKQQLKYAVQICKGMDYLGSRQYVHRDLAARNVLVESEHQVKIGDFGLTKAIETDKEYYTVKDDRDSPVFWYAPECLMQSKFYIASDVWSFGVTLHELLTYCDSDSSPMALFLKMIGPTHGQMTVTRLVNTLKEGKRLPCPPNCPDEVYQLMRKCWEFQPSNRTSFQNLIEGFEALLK

[10] = system: Serine/threonine-protein kinase Sgk1 (Homo sapiens), O00141 [S422D]; test: Inhibition of recombinant human SGK S422D mutant (60 to end residues) at 1 uM using GRPRTSSFAEGKK as substrate measured after 40 mins in presence of [gamma33P]ATP by scintillation counting method relative to control
Sequence of Serine/threonine-protein kinase Sgk1 (Homo sapiens), O00141 [S422D] (O00141 whole entry S422D): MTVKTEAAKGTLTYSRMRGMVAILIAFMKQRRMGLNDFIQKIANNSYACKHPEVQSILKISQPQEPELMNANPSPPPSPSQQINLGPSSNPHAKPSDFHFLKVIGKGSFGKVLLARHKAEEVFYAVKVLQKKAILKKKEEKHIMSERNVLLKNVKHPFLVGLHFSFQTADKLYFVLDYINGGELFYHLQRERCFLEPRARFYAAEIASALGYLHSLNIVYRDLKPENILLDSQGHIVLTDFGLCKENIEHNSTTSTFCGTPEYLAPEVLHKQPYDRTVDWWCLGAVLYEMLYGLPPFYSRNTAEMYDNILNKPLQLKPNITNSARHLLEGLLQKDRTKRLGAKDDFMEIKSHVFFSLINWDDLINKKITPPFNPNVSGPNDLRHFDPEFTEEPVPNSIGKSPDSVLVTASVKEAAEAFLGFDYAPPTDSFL

[11] = molecular target: G protein-coupled receptor kinase 6 (Homo sapiens) (UniProt P43250); test: Inhibition of recombinant full-length human GRK6 at 1 uM using casein as substrate measured after 40 mins in presence of [gamma33P]ATP by scintillation counting method relative to control
Sequence of G protein-coupled receptor kinase 6 (Homo sapiens) (P43250 whole entry, looked up): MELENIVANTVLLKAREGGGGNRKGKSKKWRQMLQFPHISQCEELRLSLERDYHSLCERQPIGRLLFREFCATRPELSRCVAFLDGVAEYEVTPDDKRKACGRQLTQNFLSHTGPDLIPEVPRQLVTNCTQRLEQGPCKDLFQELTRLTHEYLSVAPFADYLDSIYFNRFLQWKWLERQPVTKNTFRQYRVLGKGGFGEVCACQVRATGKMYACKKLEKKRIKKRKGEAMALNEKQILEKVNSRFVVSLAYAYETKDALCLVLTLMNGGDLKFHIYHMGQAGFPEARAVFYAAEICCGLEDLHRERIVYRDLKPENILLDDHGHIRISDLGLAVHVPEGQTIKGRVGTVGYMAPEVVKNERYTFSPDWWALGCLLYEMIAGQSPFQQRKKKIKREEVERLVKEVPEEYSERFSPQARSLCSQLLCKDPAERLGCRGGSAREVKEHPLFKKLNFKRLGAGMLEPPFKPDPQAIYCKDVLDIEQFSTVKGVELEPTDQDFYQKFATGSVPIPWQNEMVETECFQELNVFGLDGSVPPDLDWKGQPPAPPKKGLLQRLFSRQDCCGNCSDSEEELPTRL

A549 = test: Downregulation of SOX2 in human A549 cells at 0.25 to 1 uM by Western blot analysis; type: functional, cell-based
[12] = molecular target: Calcium/calmodulin-dependent protein kinase type II subunit gamma (Homo sapiens) (UniProt Q13555); test: Inhibition of recombinant full-length human CaMK2gamma (1 to 330 residues) at 1 uM using calmodulin as substrate measured after 40 mins in presence of [gamma33P]ATP by scintillation counting method relative to control
Sequence of Calcium/calmodulin-dependent protein kinase type II subunit gamma (Homo sapiens) (Q13555 whole entry, the tested form may be a part): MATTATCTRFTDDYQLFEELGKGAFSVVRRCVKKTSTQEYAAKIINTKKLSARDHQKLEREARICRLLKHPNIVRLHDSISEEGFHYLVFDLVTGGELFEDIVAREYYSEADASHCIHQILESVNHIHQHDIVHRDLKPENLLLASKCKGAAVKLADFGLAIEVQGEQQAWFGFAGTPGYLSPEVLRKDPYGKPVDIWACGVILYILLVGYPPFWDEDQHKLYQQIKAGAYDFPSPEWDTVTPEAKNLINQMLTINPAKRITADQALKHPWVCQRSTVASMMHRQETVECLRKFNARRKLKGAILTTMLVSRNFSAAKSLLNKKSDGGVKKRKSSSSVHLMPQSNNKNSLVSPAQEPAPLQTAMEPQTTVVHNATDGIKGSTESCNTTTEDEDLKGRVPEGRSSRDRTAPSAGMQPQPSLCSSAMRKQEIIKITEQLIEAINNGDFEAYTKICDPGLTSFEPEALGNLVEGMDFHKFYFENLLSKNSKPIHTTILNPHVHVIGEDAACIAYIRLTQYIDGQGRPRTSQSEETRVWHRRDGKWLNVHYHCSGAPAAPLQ

[13] = molecular target: Mitogen-activated protein kinase 10 (Homo sapiens) (UniProt P53779); test: Inhibition of recombinant full-length human JNK3 at 1 uM using peptide as substrate measured after 40 mins in presence of [gamma33P]ATP by scintillation counting method relative to control
[14] = molecular target: Casein kinase II subunit alpha' (Homo sapiens) (UniProt P19784); test: Inhibition of full length recombinant human CK2alpha2 at 1 uM using RRRDDDSDDD as substrate measured after 40 mins in presence of [gamma33P]ATP by scintillation counting method relative to control
Sequence of Casein kinase II subunit alpha' (Homo sapiens) (P19784 whole entry, looked up): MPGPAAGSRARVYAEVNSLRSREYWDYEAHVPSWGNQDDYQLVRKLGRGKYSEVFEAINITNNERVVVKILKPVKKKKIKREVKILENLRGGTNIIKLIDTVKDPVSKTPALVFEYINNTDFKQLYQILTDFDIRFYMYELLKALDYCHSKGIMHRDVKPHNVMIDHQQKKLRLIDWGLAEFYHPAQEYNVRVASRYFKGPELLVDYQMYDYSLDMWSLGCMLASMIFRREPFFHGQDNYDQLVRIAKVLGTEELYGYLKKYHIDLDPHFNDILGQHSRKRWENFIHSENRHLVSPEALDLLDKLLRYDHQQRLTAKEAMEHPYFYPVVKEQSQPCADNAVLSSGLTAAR

[15] = molecular target: G protein-coupled receptor kinase 3 (Homo sapiens) (UniProt P35626); test: Inhibition of recombinant full-length human GRK3 at 1 uM using casein as substrate measured after 40 mins in presence of [gamma33P]ATP by scintillation counting method relative to control
[16] = system: Proto-oncogene tyrosine-protein kinase Src (Homo sapiens), P12931 [T341M]; test: Inhibition of recombinant full-length human Src T341M mutant at 1 uM using GGEEEEYFELVKKKK as substrate measured after 40 mins in presence of [gamma33P]ATP by scintillation counting method relative to control
[17] = molecular target: MAP kinase-interacting serine/threonine-protein kinase 2 (Homo sapiens) (UniProt Q9HBH9); test: Inhibition of recombinant full-length human Mnk2 at 1 uM using myelin basic protein as substrate measured after 40 mins in presence of [gamma33P]ATP by scintillation counting method relative to control
NCI-H1299 [18] = test: Induction of cell cycle arrest in human H1299 cells assessed as accumulation at G2/M phase after 24 hrs by propidium iodide/RNase staining based flow cytometric analysis; type: functional
Method in brief: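 A549 and H1299 plated at 5×10^5 cells/mL in 6-well plates, treated after adherence for 24 h. Washed with PBS, fixed overnight in ice-cold 75% ethanol, stained with propidium iodide plus RNase A for 30 min at 37 °C, analysed by flow cytometry for phase distribution. Means ± SD, three independent experiments.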

[19] = molecular target: Protein kinase C iota type (Homo sapiens) (UniProt P41743); test: Inhibition of recombinant full-length human PKCiota at 1 uM using ERMRPRKRQGSVRRRV as substrate measured after 40 mins in presence of [gamma33P]ATP by scintillation counting method relative to control
Sequence of Protein kinase C iota type (Homo sapiens) (P41743 whole entry): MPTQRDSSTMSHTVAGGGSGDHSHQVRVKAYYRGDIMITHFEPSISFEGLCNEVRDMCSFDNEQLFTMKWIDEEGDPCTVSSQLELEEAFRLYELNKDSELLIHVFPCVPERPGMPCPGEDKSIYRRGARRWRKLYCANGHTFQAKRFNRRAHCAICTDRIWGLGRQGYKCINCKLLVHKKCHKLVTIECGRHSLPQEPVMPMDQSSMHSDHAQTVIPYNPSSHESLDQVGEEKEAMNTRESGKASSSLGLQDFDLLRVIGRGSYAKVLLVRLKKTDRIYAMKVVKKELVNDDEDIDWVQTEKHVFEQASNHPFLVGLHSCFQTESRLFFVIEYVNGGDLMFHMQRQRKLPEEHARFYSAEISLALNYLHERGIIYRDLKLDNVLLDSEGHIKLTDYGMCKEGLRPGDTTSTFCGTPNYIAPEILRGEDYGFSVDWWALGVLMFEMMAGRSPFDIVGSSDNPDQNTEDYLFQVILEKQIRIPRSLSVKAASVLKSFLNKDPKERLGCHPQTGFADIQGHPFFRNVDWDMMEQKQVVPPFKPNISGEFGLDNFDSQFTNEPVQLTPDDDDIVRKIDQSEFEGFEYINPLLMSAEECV

[20] = molecular target: PI3K p110 beta/p85 alpha (Homo sapiens) (UniProt P27986+P42338); test: Inhibition of recombinant full-length human PI3K p110beta/p85alpha at 1 uM using phosphatidylinositol-4, 5-bisphosphate as substrate measured after 40 mins by fluorescence assay relative to control; type: protein-complex assay

In the case of `CN(C)C(=O)c1cc2cnc(Nc3ccc(NC(=O)CCCCCCCN=C=S)cc3)nc2n1C1CCCC1`, the viability at 0.5 µM (NCI-H1299 [1]) was 94.5%, the inhibition (NCI-H1299 [2]) was “Dose-dependent effect” and the inhibition [3] was -3%. It also gave an inhibition (Homo sapiens) of 59%, an inhibition [4] of 84% and an inhibition [5] of 87%. It also gave an inhibition [6] of 21%, an inhibition [7] of 12% and an inhibition [8] of 8%. For the same compound, the inhibition [9] was 77%, the inhibition [10] was 24% and the inhibition [11] was 5%. For the same compound, the Activity (A549) was “Active”, the inhibition [12] was 53% and the inhibition [13] was 85%. The inhibition [14] was -4%, the inhibition [15] was 3% and the inhibition [16] was 20%. For the same compound, the inhibition [17] was 68%, the Activity (NCI-H1299 [18]) was “Dose-dependent effect” and the inhibition [19] was -4%. The inhibition [20] was 5%.
